Assay outcomes: PubChem BioAssay, Broad Institute
EWS-Fli inh: EWS/Fli transcriptional activity inhibition; inhibition, % at 12.6 µM; A673 NR0B1-luciferase reporter, viability-normalised; 350,000 compounds, 0.67% hits;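 active means mean inhibition of at least 50% after viability correction, with every replicate also passing that limit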;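 further: firefly luciferase signal divided by Alamar Blue viability fluorescence both relative to DMSO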
rRNA inh HTS: inhibitors of bacterial rRNA selective over humanized ribosomes | E. coli WT GFP vs humanized-ribosome RFP mutants, fluorescence, 24 h; stronger effect = lower value; DMSO median 0, no signal -100 | GFP signal change (wild-type ribosome), % (concentration not given with the values) | 350,000 compounds, 1.6% hits;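 active means significant combined selectivity score with lowered wild-type GFP, culture density cut under 30%, mutant RFP and density less affected; inactive means any of these conditions unmet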
E-sel inducer: E-selectin induction on HUVECs | activation, % at 7.58 µM | P16581 | 260,000 compounds, 0.37% hits | HUVEC E-selectin immunofluorescence imaging; normalized: neutral wells 0, TNF-alpha wells 100;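 active means mean E-selectin-positive cell signal at least 10% of the positive control, reached in at least 60% of replicates, without over 20% cell loss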
Target sequence (P16581 whole entry, looked up): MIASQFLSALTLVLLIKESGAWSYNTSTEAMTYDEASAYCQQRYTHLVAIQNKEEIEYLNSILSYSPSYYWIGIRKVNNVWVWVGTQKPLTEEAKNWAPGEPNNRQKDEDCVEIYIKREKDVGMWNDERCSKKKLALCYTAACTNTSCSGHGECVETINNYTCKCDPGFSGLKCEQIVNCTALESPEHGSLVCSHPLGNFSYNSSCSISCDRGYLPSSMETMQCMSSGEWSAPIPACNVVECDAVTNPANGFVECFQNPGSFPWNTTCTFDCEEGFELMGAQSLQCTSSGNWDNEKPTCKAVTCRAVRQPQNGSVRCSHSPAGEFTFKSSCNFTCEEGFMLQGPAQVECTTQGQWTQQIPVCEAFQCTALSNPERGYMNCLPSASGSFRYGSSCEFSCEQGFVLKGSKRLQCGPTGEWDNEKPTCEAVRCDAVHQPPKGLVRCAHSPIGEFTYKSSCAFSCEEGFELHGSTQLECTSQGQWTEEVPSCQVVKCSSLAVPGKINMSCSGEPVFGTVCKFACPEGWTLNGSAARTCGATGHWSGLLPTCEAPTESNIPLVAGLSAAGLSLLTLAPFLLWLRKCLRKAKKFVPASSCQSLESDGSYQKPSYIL
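System: HUVEC, human umbilical vein endothelial cells; quantity: 3,000 cells/well; buffer or medium: EGM-2 medium, gelatin-coated wells; dosing: single-point compound dose; detection: immunofluorescence imaging; evaluation: % PE-positive cells; benchmarks: TNF-alpha, DMSO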
LGR2 inh: blocks bursicon-induced cAMP signaling via Drosophila LGR2; 380,000 compounds, 0.35% hits; AID 720647; inhibition, % at 9.99 µM; HEK293 LGR2, CRE-luciferase, bursicon-stimulated, 4 h;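 active means drop in luminescence signal, shown as inhibition above about 50% in the replicate tests, limit read from the data, passing the limit was not always enough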;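 further: agonist challenge used bursicon conditioned medium at about half maximal strength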
Large screens that a line does not name were inactive. Shown are actives, neighbours in structure and some others; about 2.4% of the full set was active somewhere.

Cc1ccc(S(=O)(=O)N2CCN(CC(=O)Nc3ccc4c(c3)CCC4)CC2)cc1C	none (no result: EWS-Fli inh, rRNA inh HTS, E-sel inducer)
CC(C)Nc1ccc(Nc2ccnc3cc4ccccc4cc23)cc1	LGR2 inh 74 (no result: E-sel inducer)
COc1cc(-c2cnc3c(NC=O)cc(-c4ccccc4)cn23)cc(OC)c1OC	EWS-Fli inh 59
C[C@H]1CCCCO[C@@H](CN(C)C(=O)Nc2ccc(F)cc2)[C@@H](C)CN([C@@H](C)CO)C(=O)c2cc(NC(=O)C3CCCCC3)ccc2O1	LGR2 inh 66
Cc1noc(C)c1S(=O)(=O)Nc1ccccc1Cl	none (no result: E-sel inducer)
Oc1ccc(/C=C/c2cc(O)cc(O)c2)cc1	none (no result: rRNA inh HTS)
O=C(Nc1ccccc1F)N1CCCCN2[C@H](C1)[C@H](c1ccc(C3=CCCCC3)cc1)[C@@H]2CO	none (no result: rRNA inh HTS, E-sel inducer, LGR2 inh)
CCOC(=O)C1CCN(C2=C(NS(=O)(=O)c3ccc(Br)cc3)C(=O)c3ccccc3C2=O)CC1	rRNA inh HTS -38 (no result: EWS-Fli inh, E-sel inducer)
CC(C)c1cc(C(C)C)c(S(=O)(=O)N2CCNCC2)c(C(C)C)c1	rRNA inh HTS -44
CN(C)c1ccc(C=c2c3ccccc3n3c2cc(-c2ccccc2)[n+]3C)cc1	E-sel inducer 140, LGR2 inh 91
CC[C@@H](CCC=C(C)C)C(=O)N(Cc1ccccc1)c1ccccc1	none (no result: LGR2 inh)
Cc1noc(C)c1NC(=O)N(C)C[C@H]1Oc2ccc(NC(=O)c3ccncc3)cc2C(=O)N([C@H](C)CO)C[C@@H]1C	E-sel inducer 365
Cc1cc(C(=O)Nc2cccc3ccccc23)c(C)o1	none (no result: E-sel inducer)
O=C(O)COc1ccccc1/C=N/NC(=O)Cc1ccccc1	none
COC(=O)c1[nH]c2cc(OC)c(OC)cc2c1/C=N/Nc1ccccc1	rRNA inh HTS -19
O=C(C[C@@H]1C=C[C@H](NC(=O)C2CC2)[C@@H](CO)O1)NCC1CC1	none
Cc1onc(-c2ccccc2Cl)c1C(=O)N1CCN(c2cccc(Cl)c2)CC1	EWS-Fli inh 54
Cc1onc(-c2c(F)cccc2Cl)c1C(=O)NNC(=O)C1CCN(Cc2ccccc2)CC1	none (no result: E-sel inducer)
O=C(Cc1ccccc1)N1CC2(C1)[C@@H](c1ccccc1)[C@@H](CO)N2C(=O)c1cccnc1	none
Cc1ccc(-c2nn(-c3cc(N4CCNCC4)ccc3[N+](=O)[O-])c(=O)c3ccccc23)cc1	E-sel inducer 66
COc1cc2c(cc1OC)CN(Cc1ccccc1)CC2	none (no result: E-sel inducer)
COc1ccccc1CN1[C@@H](CO)[C@@H](c2ccccc2)C12CN(C(=O)c1ccccn1)C2	none
CCNC(=S)N/N=C/c1cccc(C)c1	rRNA inh HTS -14
CNC(=O)C[C@H]1CC[C@H]2[C@@H](COc3ccc(NC(=O)NC(C)C)cc3C(=O)N2C)O1	none
CC1(C(=O)NS(=O)(=O)c2ccccc2Cl)CCN1C(=O)C1(c2ccc(Cl)cc2)CC1 (stereo unspecified)	none
O=C(COc1ccc(Cl)cc1Cl)Nc1ccccn1	EWS-Fli inh 60.3, LGR2 inh 100.1 (no result: E-sel inducer)
Cc1noc(C)c1S(=O)(=O)Nc1ccc2c(c1)C(=O)N([C@@H](C)CO)C[C@@H](C)[C@H](CN(C)CC1CCCCC1)O2	none
COc1ccccc1NC(=S)N1CCCCCC1	E-sel inducer 65.2
COc1cc(SC)ccc1C(=O)Nc1ccc(Cl)cn1	EWS-Fli inh 84, LGR2 inh 100 (no result: E-sel inducer)
CCn1c2ccccc2c2cc(/C=N/NC(=O)c3ccncc3)ccc21	rRNA inh HTS -36 (no result: E-sel inducer)
CN(Cc1ccc(F)cc1)Cc1nc(-c2ccccc2)no1	none
CN(Cc1c(F)cccc1Cl)C(=O)c1ccc(NS(=O)(=O)c2ccc3[nH]c(=O)[nH]c3c2)cc1	rRNA inh HTS -22
COc1ccc(-c2cc3c(c(-c4ccc(Oc5ccccc5)cc4)n2)[Si](C(C)C)(C(C)C)OC3)cn1	none (no result: rRNA inh HTS, E-sel inducer, LGR2 inh)
CC(=O)N1[C@@H]2c3ccc(C4=CCCC4)c(=O)n3C[C@H]1[C@H](CO)[C@H]2C(=O)N[C@H](C)c1ccccc1	none
O=C(N/N=C/c1cccc([N+](=O)[O-])c1O)c1cccs1	EWS-Fli inh 69.0 (no result: E-sel inducer)
CC(C)NC(=O)N[C@H]1CC[C@H](CCn2cc(-c3ccc(F)cc3)nn2)O[C@@H]1CO	none
CCCC#Cc1ccc([C@@H]2[C@H](CO)N3C(=O)CN(C(=O)Nc4ccccc4)C[C@@H]23)cc1	none (no result: EWS-Fli inh, E-sel inducer, LGR2 inh)
